Measured values pooled from the literature.
Each line is one published result; the experiments were not run side by side.
GRM4: Metabotropic glutamate receptor 4 (GRM4, Homo sapiens, UniProt Q14833)
Adora1: Adenosine receptor A1 (Adora1, Rattus norvegicus, UniProt P25099)
Melanocortin receptor 5: Melanocortin receptor 5 (Mus musculus, UniProt P41149)
gyrB: DNA gyrase subunit B (gyrB, Escherichia coli, UniProt P0AES6)
PKN1: Serine/threonine-protein kinase N1 (PKN1, Homo sapiens, UniProt Q16512)
CA9: Carbonic anhydrase 9 (CA9, Homo sapiens, UniProt Q16790)

Compound | target | read-out | action | method | setting | endpoint | result
O=C(Nc1ccc(N2C(=O)c3ccccc3C2=O)c(Cl)c1)c1ncccc1Cl | GRM4 | calcium signal | agonist |  |  | EC50 | > 10000 nM
CCCC(C)N1CCCn2c1nc1c2c(=O)n(C)c(=O)n1C (centres unmarked) | Adora1 | ligand displacement |  | radioligand | cell membranes | Ki | > 25000 nM
N=C(N)NCCC[C@H](NC(=O)[C@H](CC(=O)O)NC(=O)[C@H](Cc1c[nH]c2ccccc12)NC(=O)[C@@H](N)CCCNC(=N)N)C(=O)N[C@@H](Cc1ccccc1)C(=O)NCC(=O)O | Melanocortin receptor 5 | reporter gene | agonist |  |  | EC50 | > 100000 nM
CCCCN1CCCn2c1nc1c2c(=O)n(CCC)c(=O)n1CCC | Adora1 | ligand displacement |  | radioligand | cell membranes | Ki | 280 nM
Cc1cccnc1C(=O)Nc1ccc(N2C(=O)c3ccccc3C2=O)c(Cl)c1 | GRM4 | calcium signal | agonist |  |  | EC50 | > 10000 nM
CNc1cccc2cc(C(=O)NCc3ccc(C(=O)O)cc3)c(=O)[nH]c12 | gyrB | binding |  | ITC |  | Kd | 9.3 nM
CO[C@@]1(NC(=O)C2SC(=C(C(N)=O)C(=O)O)S2)C(=O)N2C(C(=O)O)=C(CSc3nnnn3C)CS[C@@H]21 (some centres unmarked) | Phosphatidylethanolamine-binding protein 1 (Homo sapiens, UniProt P30086) | binding |  |  |  | Kd | 35800 nM
O=S(=O)(NCCNC/C=C/c1ccc(Br)cc1)c1cccc2cnccc12 | PKN1 | enzyme activity | inhibitor |  |  | IC50 | 155 nM
CNc1cccc2cc(C(=O)NCCc3ccc(C(=O)O)cc3)c(=O)[nH]c12 | gyrB | binding |  | ITC |  | Kd | 23 nM
Cc1cnc(-c2ccc(-c3ccc(NC(=O)Nc4c(F)cc(F)cc4F)cc3F)c3c2C(=O)NC3)[nH]1 | Serine/threonine-protein kinase 26 (STK26, Homo sapiens, UniProt Q9P289) | binding |  | competition with immobilised ligand |  | Kd | 8.2 nM
O=C(O)c1ccc(NC(=O)c2cc3ccccc3[nH]c2=O)cc1 | gyrB | binding |  | ITC |  | Kd | 730 nM
CNC(=O)c1cccc2oc(C(=O)NC3CCCN(CC(=O)Nc4ccc(S(N)(=O)=O)cc4)C3)cc12 (centres unmarked) | CA9 | enzyme activity | inhibitor |  |  | IC50 | 70.8 nM
CC(C)CCCC(C)N1CCCn2c1nc1c2c(=O)n(C)c(=O)n1C (centres unmarked) | Adora1 | ligand displacement |  | radioligand | cell membranes | Ki | 7690 nM
N=C(N)NCCC[C@H](NC(=O)[C@H](CC(=O)O)NC(=O)[C@H](Cc1c[nH]c2ccccc12)NC(=O)[C@H](CCCNC(=N)N)NC(=O)[C@H](Cc1ccccc1)NC(=O)[C@@H](N)Cc1c[nH]cn1)C(=O)N[C@@H](Cc1ccccc1)C(=O)O | Melanocortin receptor 5 | reporter gene | agonist |  |  | EC50 | 1870 nM
Cc1ccc(S(N)(=O)=O)c(C(=O)Nc2ccc(NC(=O)NCC3CCCO3)cc2)c1 (centres unmarked) | CA9 | enzyme activity | inhibitor |  |  | IC50 | 7880 nM
N=C(N)NCCC[C@H](NC(=O)[C@H](CC(=O)O)NC(=O)[C@H](Cc1c[nH]c2ccccc12)NC(=O)[C@H](CCCNC(=N)N)NC(=O)[C@@H](N)Cc1ccccc1)C(=O)N[C@@H](Cc1ccccc1)C(=O)NCC(=O)O | Melanocortin receptor 5 | reporter gene | agonist |  |  | EC50 | 13500 nM
NS(=O)(=O)c1ccc(NC(=O)NCc2cccc(NC(=O)C3CC3)c2)cc1 | CA9 | enzyme activity | inhibitor |  |  | IC50 | 55 nM
CCC(C)N1CCCn2c1nc1c2c(=O)n(C)c(=O)n1C (centres unmarked) | Adora1 | ligand displacement |  | radioligand | cell membranes | Ki | ≥ 25000 nM

Compound | target | read-out | action | method | setting | endpoint | result
CSCC[C@H](NC(=O)[C@@H](NC(=O)[C@@H](N)Cc1ccc(O)cc1)C(C)C)C(=O)NCC(=O)N[C@@H](Cc1c[nH]cn1)C(=O)N[C@@H](Cc1ccccc1)C(=O)N[C@@H](CCCNC(=N)N)C(=O)N[C@@H](Cc1c[nH]c2ccccc12)C(=O)N[C@@H](CC(=O)O)C(=O)N[C@@H](CCCNC(=N)N)C(=O)N[C@@H](Cc1ccccc1)C(=O)O | Melanocortin receptor 5 | reporter gene | agonist |  |  | EC50 | 130 nM
NS(=O)(=O)c1ccc(NC(=O)COC(=O)c2ccccc2Nc2cccc(C(F)(F)F)c2)cc1 | CA9 | enzyme activity | inhibitor |  |  | IC50 | 87 nM
CNc1cccc2cc(C(=O)NCc3cccc(C(=O)O)c3)c(=O)[nH]c12 | gyrB | binding |  | ITC |  | Kd | 390 nM
CC(C)CC(C)N1CCCn2c1nc1c2c(=O)n(C)c(=O)n1C (centres unmarked) | Adora1 | ligand displacement |  | radioligand | cell membranes | Ki | > 25000 nM
N=C(N)NCCC[C@H](NC(=O)[C@H](CC(=O)O)NC(=O)[C@H](Cc1c[nH]c2ccccc12)NC(=O)[C@H](CCCNC(=N)N)NC(=O)[C@H](Cc1ccccc1)NC(=O)[C@@H](N)Cc1c[nH]cn1)C(=O)N[C@@H](Cc1ccccc1)C(=O)NCC(=O)O | Melanocortin receptor 5 | reporter gene | agonist |  |  | EC50 | 760 nM
CN(c1ccccc1CNc1nc(Nc2ccc3c(c2)CC(=O)N3)ncc1C(F)(F)F)S(C)(=O)=O | PKN1 | enzyme activity | inhibitor |  |  | IC50 | 129 nM
CC(=O)Nc1cccc2c1CC(C)N2Cc1ccoc1C(=O)Nc1ccc(S(N)(=O)=O)cc1 (centres unmarked) | CA9 | enzyme activity | inhibitor |  |  | IC50 | 37.2 nM
N=C(N)NCCC[C@H](NC(=O)[C@H](CC(=O)O)NC(=O)[C@H](Cc1c[nH]c2ccccc12)NC(=O)[C@H](CCCNC(=N)N)NC(=O)[C@@H](N)Cc1ccccc1)C(=O)N[C@@H](Cc1ccccc1)C(=O)O | Melanocortin receptor 5 | reporter gene | agonist |  |  | EC50 | 6730 nM
O=C(O)c1cccc(NC(=O)c2cc3ccccc3[nH]c2=O)c1 | gyrB | binding |  | ITC |  | Kd | 7000 nM
CCCCCC(C)N1CCCn2c1nc1c2c(=O)n(C)c(=O)n1C (centres unmarked) | Adora1 | ligand displacement |  | radioligand | cell membranes | Ki | > 25000 nM
N=C(N)NCCC[C@H](NC(=O)[C@H](CC(=O)O)NC(=O)[C@@H](N)Cc1c[nH]c2ccccc12)C(=O)N[C@@H](Cc1ccccc1)C(=O)NCC(=O)O | Melanocortin receptor 5 | reporter gene | agonist |  |  | EC50 | > 100000 nM
NS(=O)(=O)c1ccc(C(=O)N2CCCC(CNc3ccc(Cl)cc3)C2)cc1Cl (centres unmarked) | CA9 | enzyme activity | inhibitor |  |  | IC50 | 206 nM
O=C(O)c1cccc(CCNC(=O)c2cc3ccccc3[nH]c2=O)c1 | gyrB | binding |  | ITC |  | Kd | 1400 nM
Cc1cc(C)cc(C(=O)N2CCCC(C(=O)N(C)C(C)c3ccc(S(N)(=O)=O)cc3)C2)c1 (centres unmarked) | CA9 | enzyme activity | inhibitor |  |  | IC50 | 60 nM
CCS(=O)(=O)Nc1ccc(Nc2c3ccccc3nc3cc(NC(=O)CCCC[C@@H]4SC[C@@H]5NC(=O)N[C@@H]54)ccc23)c(OC)c1 | Lymphocyte antigen 6K (Homo sapiens, UniProt Q17RY6) | binding |  | SPR |  | Kd | 4700 nM
NS(=O)(=O)c1ccc(NC(=O)C(Cc2c[nH]c3ccccc23)NC(=O)c2cccs2)cc1 (centres unmarked) | CA9 | enzyme activity | inhibitor |  |  | IC50 | 37.2 nM
CSCC[C@H](NC(=O)[C@@H](NC(=O)[C@@H](N)Cc1ccc(O)cc1)C(C)C)C(=O)NCC(=O)N[C@@H](Cc1c[nH]cn1)C(=O)N[C@@H](Cc1ccccc1)C(=O)N[C@@H](CCCNC(=N)N)C(=O)N[C@@H](Cc1c[nH]c2ccccc12)C(=O)O | Melanocortin receptor 5 | reporter gene | agonist |  |  | EC50 | 710 nM
